Reference: ChEMBL document CHEMBL1275242, “Antifungal susceptibility profile of human-pathogenic species of Lichtheimia” (2010)
Converted amounts (≈) assume the structure as drawn. Numbered stars: 1 amine (or outer) side, 2 acyl side, 3 side chain; on linkers, the order of the positions; unused ones are H or OH. Bridge positions count the residues as written; N and C are the ends. Square brackets hold non-standard residues; d marks the D form. Peptide text beside a SMILES is read from it. * marks the point of attachment. hTyr(3S-OH,4S-OH,3'-OSO3H) = N[C@H](C(=O)O)[C@H](O)[C@@H](O)c1ccc(O)c(OS(=O)(=O)O)c1; pTerphenylCO(4''-OnC5H11) = CCCCCOc1ccc(-c2ccc(-c3ccc(C(=O)*)cc3)cc2)cc1; Orn(4R-OH,5R-OH) = O=C([C@H](C[C@@H](O)[C@@H](O)N[*:3])N[*:1])[*:2]; hTyr(3S-OH,4S-OH) = N[C@H](C(=O)O)[C@H](O)[C@@H](O)c1ccc(O)cc1; Pro(3S-OH,4S-Me) = C[C@H]1CN[C@H](C(=O)O)[C@H]1O; X1 = CCCCCOc1ccc(-c2cc(-c3ccc(C(=O)*)cc3)no2)cc1; Gln(3R-OH) = NC(=O)C[C@@H](O)[C@H](N)C(=O)O; Hyp = O=C(O)[C@@H]1C[C@@H](O)CN1

Legend:
Format in all cases: functional
[1] = Antifungal activity against Lichtheimia ramosa clinical isolate after 24 hrs by EUCAST method
Procedure, shortened: (§1)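 EUCAST broth microdilution, with spore inoculum counted in a hematocytometer. Final drug concentrations were 16 to 0.03 or 8 to 0.015 mg/liter depending on agent. Plates were incubated at 35°C in humid air and read visually with a mirror at 24 and 48 h. Endpoint was complete visual growth inhibition, except for echinocandins, where it was MEC (altered hyphal morphology versus growth control). Aspergillus QC strains were included.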

[2] = tested on: Lichtheimia corymbifera; experiment: Antifungal activity against Lichtheimia corymbifera clinical isolate after 48 hrs by EUCAST method; procedure, shortened: as §1
[3] = Antifungal activity against Lichtheimia ornata clinical isolate after 24 hrs by EUCAST method; procedure, shortened: as §1
[4] = tested on: Lichtheimia corymbifera; experiment: Antifungal activity against Lichtheimia corymbifera clinical isolate after 24 hrs by EUCAST method; procedure, shortened: as §1
[5] = Antifungal activity against Lichtheimia ramosa clinical isolate after 48 hrs by EUCAST method; procedure, shortened: as §1
[6] = Antifungal activity against Lichtheimia ornata clinical isolate after 48 hrs by EUCAST method; procedure, shortened: as §1

Structure (SMILES)	MIC [1] [µg/mL]	MIC [2] [µg/mL]	MIC [3] [µg/mL]	MIC [4] [µg/mL]	MIC [5] [µg/mL]	MIC [6] [µg/mL]
C[C@@H]1[C@H](O)[C@@H](C)/C=C/C=C/C=C/C=C/C=C/C=C/C=C/[C@H](O[C@@H]2O[C@H](C)[C@@H](O)[C@H](N)[C@@H]2O)C[C@@H]2O[C@](O)(C[C@@H](O)C[C@@H](O)[C@H](O)CC[C@@H](O)C[C@@H](O)CC(=O)O[C@H]1C)C[C@H](O)[C@H]2C(=O)O [AMPHOTERICIN B]	0.08 (≈ 0.0866 µM)	0.14 (≈ 0.152 µM)	0.12 (≈ 0.13 µM)	0.07 (≈ 0.0758 µM)	0.14 (≈ 0.152 µM)	0.12 (≈ 0.13 µM)
CCCCCOc1ccc(-c2ccc(-c3ccc(C(=O)N[C@H]4C[C@@H](O)[C@@H](O)NC(=O)[C@@H]5[C@@H](O)[C@@H](C)CN5C(=O)[C@H]([C@@H](C)O)NC(=O)[C@H]([C@H](O)[C@@H](O)c5ccc(O)cc5)NC(=O)[C@@H]5C[C@@H](O)CN5C(=O)[C@H]([C@@H](C)O)NC4=O)cc3)cc2)cc1 [ANIDULAFUNGIN] ({pTerphenylCO(4''-OnC5H11)}-[Orn(4R-OH,5R-OH)]T[Hyp][hTyr(3S-OH,4S-OH)]T[Pro(3S-OH,4S-Me)]; lactam 1-C)	3.58 (≈ 3.14 µM)	10.8 (≈ 9.48 µM)	4 (≈ 3.51 µM)	1.99 (≈ 1.75 µM)	5.15 (≈ 4.52 µM)	32 (≈ 28.1 µM)
CC[C@H](C)C[C@H](C)CCCCCCCCC(=O)N[C@H]1C[C@@H](O)[C@@H](NCCN)NC(=O)[C@@H]2[C@@H](O)CCN2C(=O)[C@H]([C@H](O)CCN)NC(=O)[C@H]([C@H](O)[C@@H](O)c2ccc(O)cc2)NC(=O)[C@@H]2C[C@@H](O)CN2C(=O)[C@H]([C@@H](C)O)NC1=O [CASPOFUNGIN]	11 (≈ 10.1 µM)	10 (≈ 9.16 µM)	32 (≈ 29.3 µM)	9.27 (≈ 8.48 µM)	21.4 (≈ 19.6 µM)	32 (≈ 29.3 µM)
CCC(C)n1ncn(-c2ccc(N3CCN(c4ccc(OCC5COC(Cn6cncn6)(c6ccc(Cl)cc6Cl)O5)cc4)CC3)cc2)c1=O (centres undefined) [ITRACONAZOLE]	0.92 (≈ 1.3 µM)	1.03 (≈ 1.46 µM)	0.5 (≈ 0.709 µM)	0.62 (≈ 0.879 µM)	2.38 (≈ 3.37 µM)	1 (≈ 1.42 µM)
CCCCCOc1ccc(-c2cc(-c3ccc(C(=O)N[C@H]4C[C@@H](O)[C@@H](O)NC(=O)[C@@H]5[C@@H](O)[C@@H](C)CN5C(=O)[C@H]([C@H](O)CC(N)=O)NC(=O)[C@H]([C@H](O)[C@@H](O)c5ccc(O)c(OS(=O)(=O)O)c5)NC(=O)[C@@H]5C[C@@H](O)CN5C(=O)[C@H]([C@@H](C)O)NC4=O)cc3)no2)cc1 [MICAFUNGIN] (X1-[Orn(4R-OH,5R-OH)]T[Hyp][hTyr(3S-OH,4S-OH,3'-OSO3H)][Gln(3R-OH)][Pro(3S-OH,4S-Me)]; lactam 1-C)	6.85 (≈ 5.39 µM)	12.6 (≈ 9.95 µM)	32 (≈ 25.2 µM)	8.92 (≈ 7.02 µM)	21.4 (≈ 16.8 µM)	32 (≈ 25.2 µM)
CC[C@@H]([C@H](C)O)n1ncn(-c2ccc(N3CCN(c4ccc(OC[C@@H]5CO[C@@](Cn6cncn6)(c6ccc(F)cc6F)C5)cc4)CC3)cc2)c1=O [POSACONAZOLE]	0.32 (≈ 0.457 µM)	0.58 (≈ 0.828 µM)	0.25 (≈ 0.357 µM)	0.37 (≈ 0.528 µM)	0.69 (≈ 0.985 µM)	0.25 (≈ 0.357 µM)
C[C@@H](c1nc(-c2ccc(C#N)cc2)cs1)[C@](O)(Cn1cncn1)c1ccc(F)cc1F [RAVUCONAZOLE]	1.44 (≈ 3.29 µM)	1.86 (≈ 4.25 µM)	1 (≈ 2.29 µM)	1.34 (≈ 3.06 µM)	3.42 (≈ 7.82 µM)	2 (≈ 4.57 µM)
CN(C/C=C/C#CC(C)(C)C)Cc1cccc2ccccc12 [TERBINAFINE]	0.56 (≈ 1.92 µM)	0.75 (≈ 2.57 µM)	0.25 (≈ 0.858 µM)	0.48 (≈ 1.65 µM)	1 (≈ 3.43 µM)	0.5 (≈ 1.72 µM)
C[C@@H](c1ncncc1F)[C@](O)(Cn1cncn1)c1ccc(F)cc1F [VORICONAZOLE]	12.6 (≈ 36 µM)	11.5 (≈ 33 µM)	16 (≈ 45.8 µM)	11.1 (≈ 31.8 µM)	15.1 (≈ 43.1 µM)	16 (≈ 45.8 µM)
